HCV core dimer = HCV core protein dimerization inhibition; TR-FRET GST/Flag-core106 dimerization, 1536-well; inhibition, % at 5 µM; 300,000 compounds, 0.33% hits; AID 1899;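 active = inhibition above the mean of all tested compounds plus 3 SD, set per screening campaign, cut at about 45% in these data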
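Test system: GST/Flag-tagged HCV core106 proteins; Medium: KF-containing HEPES buffer, pH 7.45, DTT, CHAPS, BSA; Times: compound-protein-antibody incubation 4 h at 22.5 °C; Detection: TR-FRET 671 and 617 nm emission; Benchmarks: wells lacking GST-core106 and wells with excess unlabelled core106.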
HSF-1 act = increases HSF-1 driven luciferase reporter signal; NIH3T3-HGL HSF-1 luciferase reporter, MG132, 8 h; 100% = twice DMSO control signal; activation, % at 9 µM; 300,000 compounds, 1.7% hits; AID 504408;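 active = mean replicate activation of at least 50% with a set share of replicates each reaching 50%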;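 also: 0% = median of the neutral control wells and 100% = twice that signal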
HSF1 inhib = HSF1 inhibition; NIH3T3-HGL HSE-luciferase, MG132-induced, luminescence 8 h; active compounds read low; activity change, negative = inhibition, % at 7.5 µM (by protocol); 300,000 compounds, 0.77% hits; AID 2098;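 active = more than half of replicate wells show activity change below -50%, luminescence cut by over half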;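 also: luciferase reports HSF-1 transcriptional activity via heat shock element; 0% = median of DMSO wells and -100% = zero luminescence signal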
AI-2 QS modul = modulates the Vibrio harveyi AI-2 quorum sensing system; 300,000 compounds, 0.4% hits; Vibrio harveyi JMH597 AI-2 luminescence/OD600 ratio, 9 h; active compounds read low; strain lacks LuxN and CqsS sensors; 0 = neutral-control median; activity change, % at 7.5 µM; AID 2094; in the data active = activity change below about -75%, passing the limit was not always enough;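 also: luminescence divided by OD600 gain over 9 h not by final OD600 alone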
ALR H2O2 inh = blocks human ALR sulfhydryl oxidase activity; AID 485317; P55789; inhibition, % (test concentration not listed); 290,000 compounds, 3.8% hits; purified ALR, DTT oxidation, H2O2 HRP-luminol luminescence;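 active = mean replicate inhibition above about 79%, with every replicate also reaching it, limit read from the data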
Target sequence (P55789 whole entry, looked up): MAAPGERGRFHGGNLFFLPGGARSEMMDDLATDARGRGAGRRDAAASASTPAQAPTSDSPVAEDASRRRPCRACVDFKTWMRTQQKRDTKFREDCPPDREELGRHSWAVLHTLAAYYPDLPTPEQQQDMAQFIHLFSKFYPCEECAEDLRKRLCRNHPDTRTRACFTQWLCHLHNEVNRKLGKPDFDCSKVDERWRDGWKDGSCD
PHOSPHO1 block = blocks human PHOSPHO1 phosphatase activity | Q8TCT1 | recombinant PHOSPHO1, absorbance phosphatase assay | inhibition, % at 13.3 µM | 290,000 compounds, 1.1% hits | AID 1565; in the data active = inhibition above about 60%
Target sequence (Q8TCT1 whole entry, looked up): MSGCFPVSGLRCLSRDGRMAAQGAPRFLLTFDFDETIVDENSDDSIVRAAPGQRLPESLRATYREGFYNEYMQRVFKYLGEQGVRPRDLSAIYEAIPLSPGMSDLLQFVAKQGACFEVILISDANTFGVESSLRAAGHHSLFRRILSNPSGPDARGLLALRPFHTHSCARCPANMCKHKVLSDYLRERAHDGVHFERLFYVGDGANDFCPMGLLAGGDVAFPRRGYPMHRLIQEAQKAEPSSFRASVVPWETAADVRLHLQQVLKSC
Active calls of the source: *. This is a sample that favours compounds with a hit; in the whole collection about 6.8% have one here.

What do the screens show for `CCCC1(C)NC(=O)c2ccccc2O1` (stereo not given)?
HCV core dimer: -1; HSF-1 act: -8; HSF1 inhib: 15; AI-2 QS modul: 8; ALR H2O2 inh: -7; PHOSPHO1 block: 48

How did Cc1cc(/C=C2\C(=N)N3N=CSC3=NC2=O)c(C)n1Cc1ccccc1 do in these assays?
HCV core dimer: 10; HSF-1 act: 24; HSF1 inhib: 12; AI-2 QS modul: 30; ALR H2O2 inh: 88*; PHOSPHO1 block: 16

Results for Cc1cccc(NC2=C/C(=N/S(=O)(=O)c3cccs3)c3ccccc3C2=O)c1 ?
HCV core dimer: -3; PHOSPHO1 block: -23

Results for O=C(NNC(=S)Nc1ccccc1)c1cccc(Br)c1 ?
HCV core dimer: -18; HSF-1 act: -54; HSF1 inhib: -43; AI-2 QS modul: 16; ALR H2O2 inh: 74; PHOSPHO1 block: 89*

Results for Cc1ccccc1NC(=O)C(NC1CCCCC1)C(C)C (stereo not given) ?
HCV core dimer: 4; HSF-1 act: -1; HSF1 inhib: 1; AI-2 QS modul: 21; ALR H2O2 inh: 99*; PHOSPHO1 block: 28

How did Cc1ccc(NC(=O)c2oc3ccccc3c2C)nc1 do in these assays?
HCV core dimer: -2; HSF-1 act: 56*; HSF1 inhib: 35; AI-2 QS modul: 22; ALR H2O2 inh: 2; PHOSPHO1 block: 9

How did Cn1c(SCC(=O)N2CCOCC2)nnc1-c1ccncc1 do in these assays?
HCV core dimer: -2; HSF-1 act: -7; HSF1 inhib: -3; AI-2 QS modul: 40; ALR H2O2 inh: -1; PHOSPHO1 block: 19

What do the screens show for `C=CCN1C(=O)/C(=c2\sc3nc(=O)c(Cc4ccc(OC)c(OC)c4)nn3c2=O)c2ccccc21`?
HCV core dimer: 4; HSF-1 act: -23; HSF1 inhib: -7; AI-2 QS modul: 8; ALR H2O2 inh: 20; PHOSPHO1 block: 19

What do the screens show for `NC(=O)c1sc(=S)n(-c2ccc(Br)cc2)c1N`?
HCV core dimer: 1; HSF-1 act: -4; HSF1 inhib: -8; AI-2 QS modul: 11; ALR H2O2 inh: 95*; PHOSPHO1 block: 54

Results for CC(C)(C)C(=O)Cn1ncc(Cl)c(Cl)c1=O ?
HSF-1 act: 15; HSF1 inhib: 0; AI-2 QS modul: 19; PHOSPHO1 block: 46

Results for COc1ccc(Br)cc1/C=N/n1c(COc2ccccc2)n[nH]c1=S ?
HCV core dimer: 3; HSF-1 act: 20; HSF1 inhib: 0; AI-2 QS modul: 2; PHOSPHO1 block: -3

What do the screens show for `O=C(COC(=O)/C=C/c1ccccc1)NCCNC(=O)COC(=O)/C=C/c1ccccc1`?
HCV core dimer: 4; HSF-1 act: -6; HSF1 inhib: -3; ALR H2O2 inh: -4

What do the screens show for `COC(=O)C1(O)CC(CC(C)C)=NN1C(=O)c1ccccc1` (stereo not given)?
HCV core dimer: -1; HSF-1 act: 148*; HSF1 inhib: 99; AI-2 QS modul: 14; ALR H2O2 inh: 36; PHOSPHO1 block: 22

How did O=C(NCc1ccncc1)C(=O)N/N=C/c1cccnc1 do in these assays?
HCV core dimer: -4; HSF-1 act: 20; HSF1 inhib: 1; AI-2 QS modul: 6; ALR H2O2 inh: -12; PHOSPHO1 block: 45

What do the screens show for `CCOc1ccc2nc(NC(=O)CS(=O)(=O)c3ccccc3)sc2c1`?
HCV core dimer: 4; HSF-1 act: -5; HSF1 inhib: 9; AI-2 QS modul: 27; ALR H2O2 inh: -22; PHOSPHO1 block: -4

What do the screens show for `COc1ccc(OC)c(C2C(C#N)=C(N)Oc3cc(N)ccc32)c1` (stereo not given)?
HCV core dimer: 2; HSF-1 act: -4; HSF1 inhib: -9; AI-2 QS modul: 10; ALR H2O2 inh: 99*; PHOSPHO1 block: -34

Results for Cc1cccc(OCCC(=O)N(C)CC(=O)Nc2cccc3ccccc23)c1 ?
HCV core dimer: 3; HSF-1 act: 14; HSF1 inhib: 3; AI-2 QS modul: 20; ALR H2O2 inh: 1; PHOSPHO1 block: 1

How did CC(=O)Nc1sc(C)c(C)c1C(=O)OCCOc1ccccc1 do in these assays?
HCV core dimer: -6; HSF-1 act: 62*; HSF1 inhib: 31; AI-2 QS modul: 40; ALR H2O2 inh: -4; PHOSPHO1 block: -14

Assay outcomes deposited in PubChem BioAssay by several laboratories.
